Results reported in ChEMBL document CHEMBL5058577, “EUbOPEN Chemogenomics Library 2 (Multiplex)” (2022).

Test system: HEK-293T
Experiment: Multiplex assay against HEK293T
Assay type: toxicity, cell-based
Settings: human
Outline: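 Live cells were stained at seeding with Hoechst33342, BioTracker Green Microtubule Cytoskeleton Dye, MitoTracker Red and Annexin V Alexa Fluor 680, then imaged on a CQ1 microscope at 37°C and 5% CO2 after compound addition. CellPathfinder machine-learning gating split cells into Hoechst high-intensity objects or normal cells. Normal cells were split into healthy, pyknosed or fragmented nuclei, and pyknosed cells into mitotic or apoptotic. Tubulin, mitochondrial-mass and membrane-permeability phenotypes are per cents of healthy-nucleus cells.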

[1] = 12 h, 1 µM, compound concentration 1 uM, replicate 1
[2] = 12 h, 1 µM, compound concentration 1 uM, replicate 2
[3] = 12 h, 10 µM, compound concentration 10 uM, replicate 1
[4] = 12 h, 10 µM, compound concentration 10 uM, replicate 2
[5] = 24 h, 1 µM, compound concentration 1 uM, replicate 1
[6] = 24 h, 1 µM, compound concentration 1 uM, replicate 2
[7] = 24 h, 10 µM, compound concentration 10 uM, replicate 1
[8] = 24 h, 10 µM, compound concentration 10 uM, replicate 2
[9] = 48 h, 1 µM, compound concentration 1 uM, replicate 1
[10] = 48 h, 1 µM, compound concentration 1 uM, replicate 2
[11] = 48 h, 10 µM, compound concentration 10 uM, replicate 1
[12] = 48 h, 10 µM, compound concentration 10 uM, replicate 2

Compound: N[C@](CC1c2ccccc2Oc2ccccc21)(C(=O)O)[C@H]1C[C@@H]1C(=O)O
- Population Apoptotic (%) [1]: 38%
- Population Fragmented Nuclei (%) [1]: 6%
- Population Healthy Nuclei (%) [1]: 83%
- Population Hoechst High Intensity Objects (%) [1]: 7%
- Population Membrane Permeable-Phenotype (%) [1]: 0%
- Population Mitochondria Different-Phenotype (%) [1]: 43%
- Population Mitotic Cells (%) [1]: 61%
- Population Normal (%) [1]: 92%
- Population Pyknosed Nuclei (%) [1]: 10%
- Population Tubulin-Different-Phenotype (%) [1]: 27%
- Total Cell Count [1]: 447
- Population Apoptotic (%) [2]: 54%
- Population Fragmented Nuclei (%) [2]: 7%
- Population Healthy Nuclei (%) [2]: 79%
- Population Hoechst High Intensity Objects (%) [2]: 5%
- Population Mitochondria Different-Phenotype (%) [2]: 58%
- Population Mitotic Cells (%) [2]: 45%
- Population Normal (%) [2]: 94%
- Population Pyknosed Nuclei (%) [2]: 12%
- Population Tubulin-Different-Phenotype (%) [2]: 25%
- Total Cell Count [2]: 270
- Population Apoptotic (%) [3]: 32%
- Population Fragmented Nuclei (%) [3]: 9%
- Population Healthy Nuclei (%) [3]: 78%
- Population Hoechst High Intensity Objects (%) [3]: 8%
- Population Membrane Permeable-Phenotype (%) [3]: 0%
- Population Mitochondria Different-Phenotype (%) [3]: 40%
- Population Mitotic Cells (%) [3]: 67%
- Population Normal (%) [3]: 91%
- Population Pyknosed Nuclei (%) [3]: 12%
- Population Tubulin-Different-Phenotype (%) [3]: 23%
- Total Cell Count [3]: 381
- Population Fragmented Nuclei (%) [4]: 4%
- Population Healthy Nuclei (%) [4]: 81%
- Population Hoechst High Intensity Objects (%) [4]: 7%
- Population Mitochondria Different-Phenotype (%) [4]: 66%
- Population Normal (%) [4]: 92%
- Population Pyknosed Nuclei (%) [4]: 13%
- Population Tubulin-Different-Phenotype (%) [4]: 31%
- Total Cell Count [4]: 382
- Population Apoptotic (%) [5]: 21%
- Population Fragmented Nuclei (%) [5]: 8%
- Population Healthy Nuclei (%) [5]: 81%
- Population Hoechst High Intensity Objects (%) [5]: 3%
- Population Membrane Permeable-Phenotype (%) [5]: 1%
- Population Mitochondria Different-Phenotype (%) [5]: 24%
- Population Mitotic Cells (%) [5]: 78%
- Population Normal (%) [5]: 96%
- Population Pyknosed Nuclei (%) [5]: 10%
- Population Tubulin-Different-Phenotype (%) [5]: 15%
- Total Cell Count [5]: 629
- Population Apoptotic (%) [6]: 38%
- Population Fragmented Nuclei (%) [6]: 9%
- Population Healthy Nuclei (%) [6]: 84%
- Population Hoechst High Intensity Objects (%) [6]: 5%
- Population Membrane Permeable-Phenotype (%) [6]: 0%
- Population Mitochondria Different-Phenotype (%) [6]: 30%
- Population Mitotic Cells (%) [6]: 61%
- Population Normal (%) [6]: 94%
- Population Pyknosed Nuclei (%) [6]: 6%
- Population Tubulin-Different-Phenotype (%) [6]: 16%
- Total Cell Count [6]: 368
- Population Apoptotic (%) [7]: 29%
- Population Fragmented Nuclei (%) [7]: 10%
- Population Healthy Nuclei (%) [7]: 79%
- Population Hoechst High Intensity Objects (%) [7]: 5%
- Population Membrane Permeable-Phenotype (%) [7]: 0%
- Population Mitochondria Different-Phenotype (%) [7]: 30%
- Population Mitotic Cells (%) [7]: 70%
- Population Normal (%) [7]: 94%
- Population Pyknosed Nuclei (%) [7]: 10%
- Population Tubulin-Different-Phenotype (%) [7]: 17%
- Total Cell Count [7]: 510
- Population Apoptotic (%) [8]: 40%
- Population Fragmented Nuclei (%) [8]: 6%
- Population Healthy Nuclei (%) [8]: 82%
- Population Mitochondria Different-Phenotype (%) [8]: 41%
- Population Mitotic Cells (%) [8]: 59%
- Population Pyknosed Nuclei (%) [8]: 11%
- Population Tubulin-Different-Phenotype (%) [8]: 16%
- Total Cell Count [8]: 471
- Population Apoptotic (%) [9]: 12%
- Population Fragmented Nuclei (%) [9]: 11%
- Population Healthy Nuclei (%) [9]: 80%
- Population Hoechst High Intensity Objects (%) [9]: 2%
- Population Membrane Permeable-Phenotype (%) [9]: 2%
- Population Mitochondria Different-Phenotype (%) [9]: 15%
- Population Mitotic Cells (%) [9]: 87%
- Population Normal (%) [9]: 97%
- Population Pyknosed Nuclei (%) [9]: 7%
- Population Tubulin-Different-Phenotype (%) [9]: 13%
- Total Cell Count [9]: 1040
- Population Apoptotic (%) [10]: 17%
- Population Fragmented Nuclei (%) [10]: 12%
- Population Healthy Nuclei (%) [10]: 81%
- Population Hoechst High Intensity Objects (%) [10]: 1%
- Population Membrane Permeable-Phenotype (%) [10]: 0%
- Population Mitochondria Different-Phenotype (%) [10]: 17%
- Population Mitotic Cells (%) [10]: 82%
- Population Normal (%) [10]: 98%
- Population Pyknosed Nuclei (%) [10]: 6%
- Population Tubulin-Different-Phenotype (%) [10]: 10%
- Total Cell Count [10]: 654
- Population Apoptotic (%) [11]: 28%
- Population Fragmented Nuclei (%) [11]: 13%
- Population Healthy Nuclei (%) [11]: 78%
- Population Hoechst High Intensity Objects (%) [11]: 2%
- Population Membrane Permeable-Phenotype (%) [11]: 0%
- Population Mitochondria Different-Phenotype (%) [11]: 17%
- Population Mitotic Cells (%) [11]: 71%
- Population Normal (%) [11]: 97%
- Population Pyknosed Nuclei (%) [11]: 8%
- Population Tubulin-Different-Phenotype (%) [11]: 8%
- Total Cell Count [11]: 789
- Population Apoptotic (%) [12]: 42%
- Population Healthy Nuclei (%) [12]: 80%
- Population Hoechst High Intensity Objects (%) [12]: 4%
- Population Mitochondria Different-Phenotype (%) [12]: 25%
- Population Mitotic Cells (%) [12]: 57%
- Population Normal (%) [12]: 95%
- Population Pyknosed Nuclei (%) [12]: 6%
- Population Tubulin-Different-Phenotype (%) [12]: 12%
- Total Cell Count [12]: 687
